Screening results deposited in PubChem by several laboratories.
Tb MetRS inh: blocks T. brucei methionyl-tRNA synthetase activity; AID 624268; inhibition, % at 11.9 µM; 360,000 compounds, 0.4% hits; purified T. brucei MetRS, ATP depletion, Kinase-Glo luminescence;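 active = inhibition above a per-plate cutoff of the control wells' mean inhibition plus 3 SD, cut at about 5.5% in these data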;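 note: 0% = DMSO wells median and 100% = median of wells with control inhibitor compound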
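Material: T. brucei methionyl-tRNA synthetase, purified; reagent: substrates ATP, L-methionine and bulk Escherichia coli tRNA; dosing: 11.9 µM single point; timing: 15 min plus 2 h at 25 °C; detection: luminescence of leftover ATP; evaluation: % inhibition; control set: DMSO-only wells as low control; replicates: singlicate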
PG9 binder: binds the HIV-1 gp120 antibody PG9. 360,000 compounds, 0.43% hits. TR-FRET gp120-PG9 antibody binding. inhibition, % at 6.7 µM; in the data active = inhibition above about 8.5%
NR1D1 modulator: modulators of human Rev-erb alpha DNA binding; AID 1259318; P20393; 370,000 compounds, 0.79% hits; activity, % at 10 µM; Rev-erbα–FITC-DNA binding, fluorescence polarization, 90 min;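 active = activity above about 14%, limit read from the data; passing the limit was not always enough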;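 note: 0% = DMSO wells with 35 nM protein and 100% = DMSO wells with 750 nM protein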
Target sequence (P20393 whole entry, looked up): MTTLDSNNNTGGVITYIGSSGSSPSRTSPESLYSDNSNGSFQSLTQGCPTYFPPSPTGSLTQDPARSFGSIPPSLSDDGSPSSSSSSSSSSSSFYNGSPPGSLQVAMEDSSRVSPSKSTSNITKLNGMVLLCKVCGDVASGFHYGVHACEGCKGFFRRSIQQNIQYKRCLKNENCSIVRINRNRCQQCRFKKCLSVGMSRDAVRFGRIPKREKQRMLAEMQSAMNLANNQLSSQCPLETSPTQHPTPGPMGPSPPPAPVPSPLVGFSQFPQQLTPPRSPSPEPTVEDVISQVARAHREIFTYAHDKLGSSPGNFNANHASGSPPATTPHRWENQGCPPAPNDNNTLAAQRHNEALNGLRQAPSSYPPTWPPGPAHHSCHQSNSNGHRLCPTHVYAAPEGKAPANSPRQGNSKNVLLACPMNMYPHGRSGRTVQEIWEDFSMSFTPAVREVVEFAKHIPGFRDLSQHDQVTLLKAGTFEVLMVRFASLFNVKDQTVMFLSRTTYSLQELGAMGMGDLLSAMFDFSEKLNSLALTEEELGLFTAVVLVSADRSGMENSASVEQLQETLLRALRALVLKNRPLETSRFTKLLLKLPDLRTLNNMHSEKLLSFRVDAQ
Rin1-Abl PPI inh: human Rin1-Abl interaction inhibition | P00519+Q13671 | TR-FRET Rin1/Abl binding, biochemical | inhibition, % at 7.35 µM | 360,000 compounds, 0.4% hits | AID 588664; in the data active = inhibition above about 5%, passing the limit was not always enough
PG9 bind confirm: confirmation of small molecules binding HIV-1 gp120 antibody PG9. 1,500 compounds, 90% hits. shares compounds with PG9 binder. TR-FRET PG9 antibody binding, biochemical. inhibition, % at 6.7 µM; in the data active = inhibition above about 9%
PGV04 Ab binding: counter-screen for PG9 binders: binding control antibody PGV04. 1,500 compounds, 95% hits. AID 651604. TR-FRET PGV04 antibody-gp120 binding, biochemical. shares compounds with PG9 binder. inhibition, % at 6.7 µM; in the data active = inhibition above about 9.5%
PG9 binder DR: PG9 antibody binding, dose response; TR-FRET PG9 antibody-gp120 binding inhibition; shares compounds with PG9 binder; 95 tested, under 10 active; IC50, µM; in the data active = IC50 below about 10 µM
PGV04 binding DR: binds control antibody PGV04 in PG9 counter-screen | shares compounds with PG9 binder | TR-FRET binding to control antibody PGV04 | IC50, µM | 95 compounds, 20% hits | AID 651937
PG126 DR counter: counter-screen for PG9 binders: binding to control antibody PG126; IC50, µM; shares compounds with PG9 binder; AID 651939; TR-FRET binding to antibody PG126, counterscreen; 95 compounds, 20% hits
Numbers without * were called inactive; i = inactive; x = not tested or not shown. Shown are actives, neighbours in structure and some others; about 1.8% of the full set was active somewhere. Cut-off read from the data, not from the text of the source, unless noted: active = IC50 below about 9 µM; inactive = the rest.

SMILES	Tb MetRS inh	PG9 binder	NR1D1 modulator	Rin1-Abl PPI inh	PG9 bind confirm	PGV04 Ab binding	others
COc1ccc(/C(O)=C2/C(=O)C(=O)N(CCCN3CCOCC3)C2c2ccc(Cl)cc2)cc1 (configuration not stated)	0	12*	1	-4	26*	43*
CCC[C@H]1[C@@H](NC(=O)c2cccc(N(C)C)c2)CC[C@@]23CCCN2C(=O)CCC[C@@H]13	x	x	-1	x	x	x
COc1ccc(S(=O)(=O)Nc2cccc3c2O[C@H](CN(C)C)[C@@H](C)CN([C@H](C)CO)C3=O)cc1	0	-1	-5	2	x	x
C[C@@H]1CN([C@@H](C)CO)C(=O)c2cccc(NC(=O)Nc3cccc4ccccc34)c2O[C@H]1CN(C)S(=O)(=O)c1ccc(Cl)cc1	x	x	8	x	x	x
COc1ccccc1-c1n[nH]c(=S)o1	0	18*	-6	-26	13*	24*
N#CCCSc1ncnc2c1oc1ccccc12	0	20*	2	i	46*	57*
CC(C)(C)c1cc(OC(=O)C2CCCC2)ccc1O	-1	0	-1	0	x	x
CN(c1ccc(OC(=O)c2ccc(-n3cncn3)c([N+](=O)[O-])c2)cc1)S(=O)(=O)c1ccccc1	5	-1	0	1	x	x
CCOc1cc(C(c2c(C)[nH][nH]c2=O)c2c(C)[nH][nH]c2=O)ccc1O	1	-3	-1	-6	x	x
CCCCN1CN2Cc3ccc(C)cc3C2CS1(=O)=O (configuration not stated)	x	x	8	x	x	x
O=C(NNC(=O)c1ccc(Br)s1)c1cccc(S(=O)(=O)N2CCCC2)c1	0	-1	2	1	x	x
Cc1ncc(C[n+]2csc(CCO)c2C)c(N)n1	-1	0	-3	-2	x	x
CC(=O)CC[C@@H]1CC[C@]2(CCCN(C(=O)C3CCCCC3)C2)O1	x	x	-1	x	x	x
CCCCC1=CC2=C(c3ccco3)C(=O)C(C)(OC(=O)c3ccc(OC)cc3)C(=O)C2=CN1Cc1ccccc1 (configuration not stated)	0	24*	-5	-7	28*	33*
Cc1cccc(C(=O)OCC(=O)c2ccc3c(c2)NC(=O)CO3)c1	0	15*	8	-4	16*	27*
COc1ccc(Cn2nnnc2C(c2cc3cccc(C)c3[nH]c2=O)N2CCOCC2)cc1 (configuration not stated)	0	17*	-4	-3	16*	24*
Brc1ccc(Br)c2cnccc12	0	13*	18	-10	26*	35*
O=C(O)c1cc2ccccc2c2cc(Br)ccc12	0	23*	0	-8	28*	36*
CN1C(=S)SC2CS(=O)(=O)CC21C (configuration not stated)	0	-2	-2	4	x	x
O=C1C(=O)N(CCCn2ccnc2)C(c2cccc(Br)c2)/C1=C(\O)c1ccc2c(c1)OCCO2 (configuration not stated)	0	27*	-4	-22	45*	40*	PG9 binder DR=i;PGV04 binding DR=5.4*;PG126 DR counter=8*
COc1cc(/C=C2\C(=O)N(c3cccc(C(=O)O)c3)N=C2C)ccc1OCc1ccccc1	0	-3	-5	6	x	x
Cc1noc(C)c1C(=O)Nc1sc2c(c1C(N)=O)CCC2	-1	12*	6	-3	6	17*
CCOC(=O)CC[C@@H]1CC[C@]2(CCCN(Cc3ccc(OC)cc3)C2)O1	x	x	-1	x	x	x
